Assay results from ChEMBL document CHEMBL1126267, “A novel synthesis and potent antiinflammatory activity of 4-hydroxy-2(1H)-oxo-1-phenyl-1,8-naphthyridine-3-carboxamides” (1992).

How the values were obtained:
Assay type in all cases: functional
Rattus norvegicus [1] = experiment: Antiinflammatory activity on Zymosan-induced rat's paw edema(ZPE) after peroral administration of 3 mg/kg dose with control swelling of 68.1%; conditions: route oral
In short: (§1)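 Male Wistar rats weighing about 150 g were dosed orally with compound suspended in 5% arabic gum. 1 h later, 1% zymosan in 0.1 mL saline was injected subplantarly into the hind paw. Paw volume was measured by plethysmograph before dosing and 4 h after zymosan, with edema as the volume difference. Inhibition % was derived from mean swelling versus the control group.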

Rattus norvegicus [2] = experiment: Antiinflammatory activity on Carrageenan rat's paw edema(CPE) after peroral administration of 3 mg/kg dose with control swelling of 75.8%; conditions: route oral
Rattus norvegicus [3] = experiment: Compound was tested for the inhibition of Carrageenan rat's paw edema(CPE) after peroral administration of 10 mg/kg dose
Rattus norvegicus [4] = experiment: Antiinflammatory activity on Zymosan-induced rat's paw edema(ZPE) after peroral administration of 30 mg/kg dose with control swelling of 68.1%; conditions: route oral; in short: as §1
Rattus norvegicus [5] = experiment: Compound was tested for the inhibition of rat reversed passive Arthus pleurisy after peroral administration of 5 mg/kg dose at 0.4+/-0.04 mL of exudate volume (injected intrapleurally); conditions: route oral
In short: (§2)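 Male Wistar rats (about 250 g) under ether received 0.2 mL rabbit anti-egg-albumin antiserum intrapleurally. Thirty min later they got 15 mg EA/100 g body weight in 0.1 mL saline iv. Compounds were given orally beforehand. Rats were killed 4.5 h after induction and the thoracic cavity rinsed with 5 mL saline. Exudate volume and infiltrated cell count were read as mean ± SE. % inhibition is versus control.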

Rattus norvegicus [6] = experiment: Compound was tested for the inhibition of Zymosan-induced rat's paw edema(ZPE) after peroral administration of 3 mg/kg dose; conditions: route oral; in short: as §1
Rattus norvegicus [7] = experiment: Compound was tested for the inhibition of rat reversed passive Arthus pleurisy after peroral administration of 100 mg/kg dose at 0.28+/-0.06 mL of exudate volume (injected intrapleurally); conditions: route oral
In short: (§3)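 Male Wistar rats (about 250 g) were given compound orally before the antiserum. Under ether anesthesia, 0.2 mL rabbit anti-egg albumin antiserum was injected intrapleurally. After 30 min, egg albumin (15 mg/100 g body weight in 0.1 mL saline) was given iv. Rats were killed 4.5 h later and the thoracic cavity was rinsed with 5 mL saline. Exudate volume and infiltrated cell number were measured, with inhibition % versus controls as mean ± SEM.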

Rattus norvegicus [8] = experiment: Compound was tested for the inhibition of Zymosan-induced rat's paw edema(ZPE) after peroral administration of 30 mg/kg dose; conditions: route oral; in short: as §1
Rattus norvegicus [9] = experiment: Compound was tested for the inhibition of arachidonic acid-induced rat's paw edema(APE) after peroral administration of 30 mg/kg dose; conditions: route oral
In short: (§4)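 Test: arachidonic acid paw edema in male Wistar rats of about 150 g. Oral dosing in 5% arabic gum came 1 h before subplantar injection of 1% arachidonic acid sodium salt in 0.1 mL saline into the hind paw. Plethysmograph paw volume was read before dosing and 1 h post-irritant, and edema = volume difference. % inhibition was taken from mean swelling against controls.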

Rattus norvegicus [10] = experiment: Compound was tested for the inhibition of rat reversed passive Arthus pleurisy after peroral administration of 10 mg/kg dose at 4.30+/-0.41*10e6 no of cells; conditions: route oral; in short: as §3
Rattus norvegicus [11] = experiment: Antiinflammatory activity on Zymosan-induced rat's paw edema(ZPE) after peroral administration of 10 mg/kg dose with control swelling of 68.1%; conditions: route oral; in short: as §1
Rattus norvegicus [12] = experiment: Compound was tested for the inhibition of arachidonic acid-induced rat's paw edema(APE) after peroral administration of 3 mg/kg dose with control swelling of 51.6%; conditions: route oral; in short: as §4
Rattus norvegicus [13] = experiment: Antiinflammatory activity on Carrageenan rat's paw edema(CPE) after peroral administration of 30 mg/kg dose with control swelling of 75.8%; conditions: route oral
Rattus norvegicus [14] = experiment: Compound was tested for the inhibition of rat reversed passive Arthus pleurisy after peroral administration of 100 mg/kg dose at 2.96*10e6 no of cells with 3.86*10e6 cells of control; conditions: route oral; in short: as §3
Rattus norvegicus [15] = experiment: Compound was tested for the inhibition of rat reversed passive Arthus pleurisy after peroral administration of 10 mg/kg dose at 0.37+/-0.07 mL of exudate volume (injected intrapleurally); conditions: route oral; in short: as §3
Rattus norvegicus [16] = experiment: Antiinflammatory activity on Carrageenan rat's paw edema(CPE) after peroral administration of 10 mg/kg dose with control swelling of 75.8%; conditions: route oral
Rattus norvegicus [17] = experiment: Compound was tested for the inhibition of rat reversed passive Arthus pleurisy after peroral administration of 100 mg/kg dose at 2.96 +/- 0.16*10e6 no of cells; conditions: route oral; in short: as §3
Rattus norvegicus [18] = experiment: Compound was tested for the inhibition of arachidonic acid-induced rat's paw edema(APE) after peroral administration of 3 mg/kg dose; conditions: route oral; in short: as §4
Rattus norvegicus [19] = experiment: Compound was tested for the inhibition of Carrageenan rat's paw edema(CPE) after peroral administration of 3 mg/kg dose; conditions: route oral
Rattus norvegicus [20] = experiment: Compound was tested for the inhibition of arachidonic acid-induced rat's paw edema(APE) after peroral administration of 30 mg/kg dose with control swelling of 51.6%; conditions: route oral
Rattus norvegicus [21] = experiment: Compound was tested for the inhibition of arachidonic acid-induced rat's paw edema(APE) after peroral administration of 10 mg/kg dose with control swelling of 51.6%; conditions: route oral; in short: as §4
Rattus norvegicus [22] = experiment: Antiinflammatory activity on Zymosan-induced rat's paw edema(ZPE) after peroral administration of 100 mg/kg dose with control swelling of 71.7%; conditions: route oral; in short: as §1
Rattus norvegicus [23] = experiment: Compound was tested for the inhibition of rat reversed passive Arthus pleurisy after peroral administration of 25 mg/kg dose at 4.25+/-0.1*10e6 no of cells; conditions: route oral; in short: as §2
Rattus norvegicus [24] = experiment: Antiinflammatory activity on Carrageenan rat's paw edema(CPE) after peroral administration of 100 mg/kg dose with control swelling of 64.2%; conditions: route oral
Rattus norvegicus [25] = experiment: Compound was tested for the inhibition of rat reversed passive Arthus pleurisy after peroral administration of 25 mg/kg dose at 0.32+/-0.07 mL of exudate volume (injected intrapleurally); conditions: route oral; in short: as §2
Rattus norvegicus [26] = experiment: Inhibition of Zymosan-induced rat's paw edema(ZPE) after peroral administration of 100 mg/kg dose.; conditions: route oral
In short: (§5)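 Male Wistar rats (about 150 g) were dosed orally with compound suspended in 5% arabic gum, 1 h before a subplantar hind-paw injection of 0.1 mL saline. The irritant was 1% zymosan for 33 or 1% λ-carrageenin for 34. Paw volume was measured by plethysmograph before dosing and at 4 h (zymosan) or 3 h (carrageenin). Swelling is relative to initial volume, as mean ± SEM. % inhibition is versus the control group's mean swelling.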

Rattus norvegicus [27] = experiment: Compound was tested for the inhibition of arachidonic acid-induced rat's paw edema(APE) after peroral administration of 10 mg/kg dose; conditions: route oral; in short: as §4
Rattus norvegicus [28] = experiment: Compound was tested for the inhibition of Zymosan-induced rat's paw edema(ZPE) after peroral administration of 10 mg/kg dose; conditions: po; in short: as §1
Rattus norvegicus [29] = experiment: Inhibition of carrageenan-induced rat's paw edema (CPE) after peroral administration of 100 mg/kg dose.; conditions: route oral; in short: as §5
Rattus norvegicus [30] = experiment: Compound was tested for the inhibition of rat reversed passive Arthus pleurisy after peroral administration of 100 mg/kg dose at 0.28 mL of exudate volume with 0.86 mL of control (injected intrapleurally); conditions: route oral; in short: as §3
Rattus norvegicus [31] = experiment: Compound was tested for the inhibition of rat reversed passive Arthus pleurisy after peroral administration of 5 mg/kg dose at 3.54+/-0.06*10e6 no of cells; conditions: route oral; in short: as §2
Rattus norvegicus [32] = experiment: Compound was tested for the inhibition of rat reversed passive Arthus pleurisy after peroral administration of 100 mg/kg dose at 4.4*10e6 no of cells with 5.72*10e6 cells of control; conditions: route oral; in short: as §2
Rattus norvegicus [33] = experiment: Compound was tested for the inhibition of rat reversed passive Arthus pleurisy after peroral administration of 100 mg/kg dose at 0.71 mL of exudate volume with 0.84 mL of control (injected intrapleurally); conditions: route oral; in short: as §3
Rattus norvegicus [34] = experiment: Antiinflammatory activity on Zymosan-induced rat's paw edema(ZPE) after peroral administration of 100 mg/kg dose with control swelling of 85.5%; conditions: route oral; in short: as §1
Rattus norvegicus [35] = experiment: Compound was tested for the inhibition of rat reversed passive Arthus pleurisy after peroral administration of 100 mg/kg dose at 0.73 mL of exudate volume with 0.86 mL of control (injected intrapleurally); conditions: route oral; in short: as §3
Rattus norvegicus [36] = experiment: Compound was tested for the inhibition of rat reversed passive Arthus pleurisy after peroral administration of 100 mg/kg dose at 3.37*10e6 no of cells with 3.86*10e6 cells of control; conditions: route oral; in short: as §2
Rattus norvegicus [37] = experiment: Antiinflammatory activity on Carrageenan rat's paw edema(CPE) after peroral administration of 100 mg/kg dose with control swelling of 90.0%; conditions: route oral

O=C(Nc1cccnc1)c1c(O)c2cccnc2n(-c2ccccc2)c1=O
Swelling (Rattus norvegicus [1]): 53.2% | Swelling (Rattus norvegicus [2]): 60.5% | inhibition in vivo at 10 mg/kg (Rattus norvegicus [3]; Rattus norvegicus, po): 33.8% | Inhibition (Rattus norvegicus [3]; route oral, 10 mg/kg): 22.7% | Swelling (Rattus norvegicus [4]): 38.2% | inhibition in vivo at 5 mg/kg (Rattus norvegicus [5]): 50% | inhibition in vivo at 3 mg/kg (Rattus norvegicus [6]): 21.9% | inhibition in vivo at 100 mg/kg (Rattus norvegicus [7]): 75.3% | inhibition in vivo at 30 mg/kg (Rattus norvegicus [8]): 43.9% | inhibition in vivo at 30 mg/kg (Rattus norvegicus [9]): 40.7% | inhibition in vivo at 10 mg/kg (Rattus norvegicus [10]): 41.2% | Swelling (Rattus norvegicus [11]): 50.8% | Swelling (Rattus norvegicus [12]): 30.5% | Swelling (Rattus norvegicus [13]): 50.2% | inhibition in vivo at 100 mg/kg (Rattus norvegicus [14]): 30.5% | inhibition in vivo at 10 mg/kg (Rattus norvegicus [15]): 55.7% | Swelling (Rattus norvegicus [16]): 58.6% | inhibition in vivo at 100 mg/kg (Rattus norvegicus [17]): 30.5% | inhibition in vivo at 3 mg/kg (Rattus norvegicus [18]): 40.9% | inhibition in vivo at 3 mg/kg (Rattus norvegicus [19]): 20.2% | Swelling (Rattus norvegicus [20]): 30.6% | Swelling (Rattus norvegicus [21]): 28.9% | Swelling (Rattus norvegicus [22]): 50% | inhibition in vivo at 25 mg/kg (Rattus norvegicus [23]): 42.1% | Swelling (Rattus norvegicus [24]): 44.4% | inhibition in vivo at 25 mg/kg (Rattus norvegicus [25]): 62.9% | inhibition in vivo at 100 mg/kg (Rattus norvegicus [26]): 30.3% | inhibition in vivo at 10 mg/kg (Rattus norvegicus [27]): 44% | inhibition in vivo at 10 mg/kg (Rattus norvegicus [28]): 25.4% | inhibition in vivo at 100 mg/kg (Rattus norvegicus [29]): 30.8% | inhibition in vivo at 100 mg/kg (Rattus norvegicus [30]): 75.3% | inhibition in vivo at 5 mg/kg (Rattus norvegicus [31]): 33.3%

COc1ccccc1NC(=O)c1c(O)c2cccnc2n(-c2ccccc2)c1=O
Swelling (Rattus norvegicus [22]): 65.9% | inhibition in vivo at 100 mg/kg (Rattus norvegicus [32]): 26.8% | Swelling (Rattus norvegicus [24]): 70.7% | inhibition in vivo at 100 mg/kg (Rattus norvegicus [26]): 8.1% | inhibition in vivo at 100 mg/kg (Rattus norvegicus [33]): 16.7% | inhibition in vivo at 100 mg/kg (Rattus norvegicus [29]): -10.1%

Cc1ccccc1NC(=O)c1c(O)c2cccnc2n(-c2ccccc2)c1=O
Swelling (Rattus norvegicus [34]): 75.5% | inhibition in vivo at 100 mg/kg (Rattus norvegicus [35]): 16.9% | inhibition in vivo at 100 mg/kg (Rattus norvegicus [36]): 16.6% | inhibition in vivo at 100 mg/kg (Rattus norvegicus [26]): 11.7% | Swelling (Rattus norvegicus [37]): 81.2% | inhibition in vivo at 100 mg/kg (Rattus norvegicus [29]): 9.8%
